These results are taken from the EternaBench riboswitch data.

In this data set the test system is MS2 coat protein. The experiment in a line: apparent Kd, MS2 coat protein; higher = weaker binding; RNA-MaP array; FMN 200 µM where present. Summed up:
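Green signal was scaled to red-channel RNA signal and control-cluster median Fmax, and the apparent Kd was taken as the median of filtered per-cluster binding-curve fits. The binding series used SNAP-549-labelled MS2 coat protein from 0.7 or 1.5 nM, doubling to 3 µM, on designs transcribed by stalled E. coli RNA polymerase on Illumina sequencing-chip clusters. Each series ran without and then with constant ligand in 100 mM Tris-HCl pH 7.5, 80 mM KCl, 4 mM MgCl2, BSA, DTT, yeast tRNA and Tween-20.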

Where [1] appears, read: designed as: OFF switch for flavin mononucleotide, no ligand.
Where [2] appears, read: ligand present: flavin mononucleotide, designed as: OFF switch for flavin mononucleotide.
Setting [3] is: designed as: ON switch for flavin mononucleotide, no ligand.
Where [4] appears, read: ligand present: flavin mononucleotide, designed as: ON switch for flavin mononucleotide.

Usually apparent Kd stands for the concentration giving half-maximal binding under the conditions of the assay. For the sequence “AGUGCGUAUGUGAGGAUAUGCUGGUCCUUGGCUCGGCAGAAGGCACAUGAGGAUCACCCAUGUGGUGUCGUACC”, the “apparent Kd” value runs as follows: under setting [1], 33 nM; under setting [2], 151 nM.
The matching figures for “AUGCCGUGCAGAGCGCGACGGCGUACAUGAGGAUCACCCAUGUAGGAUAUACUACACAAAGUGUAGUAGAAGGACGUGCGACUG”: 30.6 nM and 33.4 nM.
As for “AGUGUCGGCACAGGAUAUGAGAUGCCGGCAGACAUGAGGAUCACCCAUGUAAGCGAACCAGGCAGUCAGAAGGGUGAUCGACGA”, the “apparent Kd” value runs as follows: under setting [3], 119 nM; under setting [4], 26.9 nM.
“CCUCUACAUGAGGAUCACCCAUGUCAGGAUAUCGUGUGUUUUUUUUCGGCCGCGCGUGCGAGAAGGGACGUCUU”: the “apparent Kd” value under setting [1] is 31.9 nM and the “apparent Kd” value under setting [2] amounted to 32 nM.
For “UCGAAAAUACAAGGAUAUCAAUUGUAGCUAAAUUCAACAUGAGGAUCACCCAUGUAACUAUGGAGUGAGAAGGUGUAGUAAUUU”, the “apparent Kd” value was determined as 113 nM under setting [3] and 450 nM under setting [4].
As to “GACUUGCGCACAGGAUAUCCACGGAGCGGACGUGGAGAAGGGUGACAUGAGGAUCACCCAUGUACGUAAGUCUGGAUCACUCCC”, the “apparent Kd” value was determined as 108 nM under setting [3] and 33.1 nM under setting [4].
For the sequence “GUUUGACAUGAGGAUCACCCAUGUGAGGAUAUCGGCUGGUACGUGUUGGCUGGCAUCUCGAGAAGGCACAUAGG”, the “apparent Kd” value runs as follows: under setting [1], 134 nM; under setting [2], 60.5 nM.
As for “CCUGUCGCAUGAGGAUAUGGUCAGCUUUGCUGACCAGAAGGCAUGUCAAUAGACAUGAGGAUCACCCAUGUAGUUAAGACAGGA”, the “apparent Kd” value under setting [3] worked out at 615 nM and the “apparent Kd” value under setting [4] stood at 46.7 nM.
For “AGUGUGUGGCAGGAUAUGCGAUUUGUCGGUGUAGCAGAAGGGUCUACAUGAGGAUCACCCAUGUGUGCGGUUGA”, the “apparent Kd” value is, setting by setting: under setting [1], 438 nM; under setting [2], 446 nM.
On to “GCUGACGAUGUAGGAUAUCUCGACGAUAAGUCGAGAGAAGGACAUGAGGAUCACCCAUGUAAACUCACGUCAGCGAGGAAACUC”, for which the “apparent Kd” value turned out to be 16.1 nM under setting [1] and 17.2 nM under setting [2].
The matching figures for “GAUAAGCUAGGAUAUACAUAUUAUUUAAUAUCCUCAUUAAUACAUGAGGAUCACCCAUGUAGAAGGAGCAAUAG”: 127 nM and 272 nM.
As to “GCAGCACUUUAUUACAUGAGGAUCACCCAUGUCGAUUGUUAUGAGGAUAUGCAUCGGAUGAAGAUGCAGAAGGCAUUGUGCUGC”, the “apparent Kd” value is, setting by setting: under setting [3], 7.24 nM; under setting [4], 6.04 nM.
As for “ACGACAAAAGUCGAACGAUGUAGCAGAAGGACAUGAGGAUCACCCAUGUAAAAUGUAACAGCCAUGUAGGAUAUGCUACAUCGA”, the “apparent Kd” value turned out to be 31.4 nM under setting [1] and 288 nM under setting [2].
On to “UUCCCAAGUGCAGGAUAUGCUUCACCGACCUCAGCAGAAGGGCACAUGAGGAUCACCCAUGUGGCAAAAGUACACAGCAAGCUG”, for which the “apparent Kd” value was 7.74 nM under setting [1] and 11 nM under setting [2].
As for “GUCAGCUCGUGAGGAUAUACAUGUGCUGGAUACAGCACUAAAGUUUUCACAUGAGGAUCACCCAUGUAGAAGGCACGAGCUGAU”, the “apparent Kd” value turned out to be 15.3 nM under setting [1] and 33.9 nM under setting [2].
“UGUAUACAUGAGGAUCACCCAUGUCAACGUAGUCGAGGAUAUGGGCAGCCGUGAGGCGUACCAGAAGGCGAAGAGG”: the “apparent Kd” value is, setting by setting: under setting [3], 86.5 nM; under setting [4], 19.4 nM.
As to “UUAGAAUUGUUAGGAUAUUAAUUAUUGUAUAGUAUGAUCUACAUGAGGAUCACCCAUGUUAAAUAUAAGAAGGAACGUUAGAUU”, the “apparent Kd” value was found to be 57.6 nM under setting [1] and 51.3 nM under setting [2].
As to “ACUCGUGGACAGAAGGCGACAUGAGGAUCACCCAUGUUGGCUCGGGUAUGACCAAUCCGCAUGAUCGAGGAUAUGUCUGCGGGC”, the “apparent Kd” value is, setting by setting: under setting [1], 326 nM; under setting [2], 16.1 nM.
For the sequence “UCGUUGUCAGGAUAUCGUGUAUACAACGUUAGUUCUAUGUGCGAGAAGGGACAUGAGGAUCACCCAUGUUACGU”, the “apparent Kd” value under setting [1] worked out at 69.2 nM and the “apparent Kd” value under setting [2] was 213 nM.
“GGGUACAUCGGAGGAUAUUAUGUAAAUACAUGAGGAUCACCCAUGUCGAUGGAGACAUCGGAGAUUGAGAAGGCCGAUGUACCG”: the “apparent Kd” value amounted to 119 nM under setting [3] and 8.94 nM under setting [4].
The matching figures for “UCCCGAAGGCGGGCCGACCAUACAUGAGGAUCACCCAUGUCGAGAAGGUGCUCACGGGUGGGUGGCAAGGAUAUCGGGUCGGAU”: 93.8 nM and 42.3 nM.
With “ACAUGAGGAUCACCCAUGUUAUCAGGGACUUCAAUUAUUUGUAGAAGGAUGUUUUCUUGUUAGUCAUAGGAUAUACAAUUAAAU”, the “apparent Kd” value was 16 nM under setting [1] and 15.3 nM under setting [2].
For “UCACACCACGUUAGGAUAUCGCUGGACAAAACUGGCGAGAAGGAACAUGAGGAUCACCCAUGUGACUUCAAGGU”, in that order: 16.2 nM and 18.5 nM.
For “GGUGCGUUUGUGAGGAUAUGCUGGUCCUUGGAUCUGCAGAAGGCACAUGAGGAUCACCCAUGUGGUGUCGUACC”, in that order: 293 nM and 36.5 nM.
Turning to “GUGCUCGUGUAAGGAUAUGCAGCCGUUUCGGCUGCAGAAGGUACUAUAAUACAUGAGGAUCACCCAUGUCUCUAUUGUUUGGUG”, the “apparent Kd” value runs as follows: under setting [3], 120 nM; under setting [4], 153 nM.
Take “GAGUAGUUGGGAGGAUAUCGAUUGUUAUAGAAUCGAGAAGGUUCUAACAUGAGGAUCACCCAUGUAGGACUAUUCCUGUGUAUC”: the “apparent Kd” value was found to be 71.8 nM under setting [3] and 65.4 nM under setting [4].
Take “GGUUGUCAAAGACAACCAUAACGAACAUGAGGAUCACCCAUGUAGGAUAUGCUUCUCAAAGAGAAGCAGAAGGACAUGUGUCUU”: the “apparent Kd” value by setting is: under setting [1], 31.8 nM; under setting [2], 177 nM.
“AUAAUGUAAGGAUAUCAGUCGACUAGCCUCGGCUAGUCGACUGAGAAGGUACAUGAGGAUCACCCAUGUGUUCC”: the “apparent Kd” value under setting [1] is 140 nM and the “apparent Kd” value under setting [2] is 766 nM.
Regarding “AGUCGGAGCAGAGGAUAUAUACAUGAGGAUCACCCAUGUAAAUGAAUAAGCUGGAAACAGCAAGUAUAGAAGGCUGCUCCGACA”, the “apparent Kd” value by setting is: under setting [1], 14.5 nM; under setting [2], 16.2 nM.
As to “UUUGCAUUCCGAGGAUAUUCAUUUAAUGACUUCACAUGAGGAUCACCCAUGUGGCGAUUGCGCCGGGAGAAGGCGGUUUGCUUU”, the “apparent Kd” value came out at 24.7 nM under setting [3] and 24 nM under setting [4].
As for “GUCAUGUUAGGAUAUCUGACAUGUGACUUCGGUCACUGUCCAGAGAAGGAACAUGAGGAUCACCCAUGUUGGAC”, the “apparent Kd” value runs as follows: under setting [1], 55.6 nM; under setting [2], 63.9 nM.
As to “CAGCGAUAGCUGAAUGGUACAUGGGAGGAUAUGGGUUACAUGAGGAUCACCCAUGUUAAAUAAUACUAGAAGGCCCAUGUACCU”, the “apparent Kd” value reads like this: under setting [3], 16.5 nM; under setting [4], 4.55 nM.
For “GGAGCCGGUACUGAGGAUAUUCAUAUUAAAACAUGAGGAUCACCCAUGUGGGCCAGAAGGCCUUGGGAGAAGGCAGACCAGCUCG”, the “apparent Kd” value by setting is: under setting [3], 238 nM; under setting [4], 22.1 nM.
In the case of “AUUAAUCAGCAGGAUAUAAGUAUCUGAUGGUGGUUAGAAGGGCUGACAUGAGGAUCACCCAUGUGCUCUUCGUG”, the “apparent Kd” value by setting is: under setting [1], 11.4 nM; under setting [2], 13.8 nM.
In the case of “UGACGGAGCAGAGGAUAUACAUGAGGAUCACCCAUGUAAAUGAAAGAUAGCAGCAAAGCUGCAAUGUAGAAGGCUGCUCCGUCA”, the “apparent Kd” value under setting [1] worked out at 29.8 nM and the “apparent Kd” value under setting [2] is 84.9 nM.
For “GGUUGUCAAAGACAACCAUAACGAACAUGAGGAUCACCCAUGUAGGAUAUGCUACUCAAAGAGUAGCAGAAGGACAUGUGCCUU”, in that order: 37.6 nM and 326 nM.
